From publication PMC5055850 (Bioorganic & medicinal chemistry, 2016) come the findings set out here.

Like-named read-outs stand apart in the source and are kept apart here.

What all share (format): cell-based
For experiment [1], the system named is human polymorphonuclear neutrophils (hPMN). Description: Ca2+ flux assay in human neutrophils. The settings on record: for EC50: Homo sapiens, Polymorphonuclear neutrophil, read-out: hPMN EC50; for hPMN Efficacy: % of the response induced by 5 nM fMLF. Summed up:
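Neutrophils from healthy donors' blood, purified by dextran sedimentation, Histopaque 1077 gradient and hypotonic red-cell lysis (>95% pure, >98% viable). Cells in HBSS− with 10 mM HEPES were loaded with Fluo-4 AM (1.25 µg/mL final) for 30 min at 37 °C, then plated at 2 × 10^5 cells/well. Fluorescence (485/538 nm) read every 5 s for 240 s at room temperature. Peak change normalized to 5 nM fMLF. EC50 from 5–6-point nonlinear regression, three experiments.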

For the next experiment, the target named is T1, FPR1 (Homo sapiens, UniProt P21462).
T1 sequence (P21462 1-350): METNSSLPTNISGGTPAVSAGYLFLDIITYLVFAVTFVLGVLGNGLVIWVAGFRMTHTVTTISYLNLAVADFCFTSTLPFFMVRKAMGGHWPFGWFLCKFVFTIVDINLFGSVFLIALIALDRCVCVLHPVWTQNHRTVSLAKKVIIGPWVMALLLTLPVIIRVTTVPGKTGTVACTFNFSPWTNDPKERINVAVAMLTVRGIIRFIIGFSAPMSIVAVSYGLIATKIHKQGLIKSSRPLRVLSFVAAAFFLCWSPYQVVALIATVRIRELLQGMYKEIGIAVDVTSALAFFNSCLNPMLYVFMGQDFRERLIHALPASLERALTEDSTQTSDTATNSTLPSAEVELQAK
Nature of the experiment: Ca2+ flux assay in FPR1-HL60 cells. As to conditions: for Emax: read-out: FPR1-HL60 Efficacy; for FPR1-HL60 Efficacy: % of the response induced by 5 nM fMLF. Summed up:
(§1)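 FPR1-, FPR2- or FPR3-transfected HL-60 cells grown in RPMI 1640 with 10% heat-inactivated FCS, 10 mM HEPES and G418 (1 mg/mL). Cells loaded with Fluo-4 AM (1.25 µg/mL final) for 30 min at 37 °C in the dark, then 2 × 10^5 cells/well. Fluorescence (ex 485/em 538 nm) read every 5 s for 240 s at room temperature. Peak rise over baseline normalized to 5 nM fMLF (FPR1) or 5 nM WKYMVm (FPR2, FPR3). EC50 from 5–6-point nonlinear fits, three independent experiments.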
On the technique in general: Calcium assays in cells follow changes in intracellular calcium, usually with a dye or a luminescent sensor.

The target in a further experiment is T2, FPR2 (Homo sapiens, UniProt P25090).
T2 sequence (P25090 1-351): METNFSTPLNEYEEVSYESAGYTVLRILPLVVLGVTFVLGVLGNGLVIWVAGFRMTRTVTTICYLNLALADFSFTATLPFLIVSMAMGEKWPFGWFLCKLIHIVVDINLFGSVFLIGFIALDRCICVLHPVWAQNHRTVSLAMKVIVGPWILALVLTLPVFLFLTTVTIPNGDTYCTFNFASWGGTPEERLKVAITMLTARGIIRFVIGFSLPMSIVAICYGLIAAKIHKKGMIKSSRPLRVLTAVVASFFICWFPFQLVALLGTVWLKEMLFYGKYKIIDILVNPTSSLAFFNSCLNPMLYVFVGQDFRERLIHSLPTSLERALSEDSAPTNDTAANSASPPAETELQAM
Description: Ca2+ flux assay in FPR2-HL60 cells. As to conditions: for Emax: read-out: FPR2-HL60 Efficacy; for FPR2-HL60 Efficacy: % of the response induced by 5 nM WKYMVm. Summed up: as §1

Experiment [2] has as its system mouse polymorphonuclear neutrophils (mPMN). Description: Ca2+ flux assay in mouse neutrophils. As to conditions: for mPMN Efficacy: % of the response induced by 5 nM WKYMVm; for EC50: Mus musculus, Polymorphonuclear neutrophil, read-out: mPMN EC50. Summed up:
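Neutrophils taken from BALB/c mouse tibia and femur bone marrow. Isolated on a 45/50/55/62/81% Percoll gradient (1600g, 30 min, 10 °C), then Histopaque 1119 to remove red cells, and kept in HBSS−. Ca2+ fluorescence (485/538 nm) monitored every 5 s for 240 s at room temperature after compound addition. Maximal change over baseline normalized to 5 nM WKYMVm. EC50 from 5–6-point nonlinear regression, three independent experiments.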

Where [3] appears, read: FPR2-HL60 EC50, Ca2+ flux, HL-60 cells transfected with FPR2.
[4] abbreviates: read-out: FPR1-HL60 EC50, Ca2+ flux, HL-60 cells transfected with FPR1.
The mark [5] stands for this setting: read-out: FPR2-HL60 EC50, Ca2+ flux, HL-60 cells transfected with FPR2.

As a reminder, the EC50 is the concentration needed to bring the measured effect to its halfway point. On to `CCC(=O)c1c(C)nn(CC(=O)Nc2ccc(Br)cc2)c(=O)c1Nc1cccc(OC)c1` [Compound 8b, N-(4-Bromophenyl)-2-[5-(3-methoxyphenylamino)-3-methyl-6-oxo-4-propionylpyridazin-1(6H)-yl]acetamide], for which the EC50 was found to be 5.5 ± 1.6 µM in experiment [1], 2.7 ± 0.8 µM on FPR1, 0.78 ± 0.1 µM at FPR2 (setting [3]) and 8.4 ± 2.6 µM in experiment [2]. The Emax at FPR1 was 130%; on FPR2 it was 190%. Further, the “mPMN Efficacy” value in experiment [2] is 75%.
Take `CCCC(=O)c1c(C)nn(CC(=O)Nc2ccc(Br)cc2)c(=O)c1Nc1cccc(OC)c1` [Compound 8c, N-(4-Bromophenyl)-2-[4-butyryl-5-(3-methoxyphenylamino)-3-methyl-6-oxopyridazin-1(6H)-yl]acetamide]: the values for the EC50 (in experiment [1]; on FPR1; at FPR2 (setting [3])) were 24 ± 4.2 µM, 11.8 ± 3.5 µM and 8.1 ± 2.1 µM, respectively. Besides, the Emax on FPR1 was 70%; at FPR2, 90%.
Turning to `CCCCC(=O)c1c(C)nn(CC(=O)Nc2ccc(Br)cc2)c(=O)c1Nc1cccc(OC)c1` [Compound 8d, N-(4-Bromophenyl)-2-[5–(3-methoxyphenylamino)-3-methyl-6-oxo-4-pentanoylpyridazin-1(6H)-yl]acetamide], in experiment [1], the EC50 was found to be 8 ± 2.6 µM. Besides, on FPR1, the EC50 was determined as 15.6 ± 2.6 µM and the Emax was 45%. In addition, in experiment [2], the “mPMN Efficacy” value is recorded as 105% and the 50% effective concentration (EC50) is 24.1 ± 6.1 µM.
As for `COc1cccc(Nc2c(C(=O)C3CCCC3)c(C)nn(CC(=O)Nc3ccc(Br)cc3)c2=O)c1` [Compound 8e, N-(4-Bromophenyl)-2-[4–cyclopentanecarbonyl-5-(3-methoxyphenylamino)-3-methyl-6-oxopyridazin-1(6H)-yl]acetamide], the EC50 turned out to be 1.7 ± 0.4 µM in experiment [1], 1.6 ± 0.4 µM at FPR1, 10.5 ± 2.1 µM at FPR2 (setting [3]) and 15.9 ± 4.9 µM in experiment [2]. Besides, the Emax was 110% on FPR1 and 60% on FPR2. Besides, in experiment [2], the “mPMN Efficacy” value is 120%.
For the molecule `COc1cccc(Nc2c(C(=O)C3CCCCC3)c(C)nn(CC(=O)Nc3ccc(Br)cc3)c2=O)c1` [Compound 8f, N-(4-Bromophenyl)-2-[4-cyclohexanecarbonyl-5-(3-methoxyphenylamino)-3-methyl-6-oxopyridazin-1(6)-yl]acetamide], the “hPMN Efficacy” value in experiment [1] is reported as 120%. In addition, on FPR1, the “FPR1-HL60 Efficacy” value is 110%. The EC50 came out at 10 ± 3.2 µM on FPR1 (setting [4]) and 8.7 ± 0.47 µM on FPR2 (setting [5]). Also, the “FPR2-HL60 Efficacy” value at FPR2 amounted to 115%.
On to `CCCc1c(C)nn(CC(=O)Nc2ccc(Br)cc2)c(=O)c1Nc1cccc(OC)c1` [Compound 13b, N-(4-Bromophenyl)-2-[5-(3-methoxyphenylamino)-3-methyl-6-oxo-4-propylpyridazin-1(6H)-yl]acetamide], for which the “FPR2-HL60 EC50” value at FPR2 (Ca2+ flux, HL-60 cells transfected with FPR2) is reported as “completely devoid of activity”.
`CCCCc1c(C)nn(CC(=O)Nc2ccc(Br)cc2)c(=O)c1Nc1cccc(OC)c1` [Compound 13c, N-(4-Bromophenyl)-2-[4-butyl-5-(3-methoxyphenylamino)-3-methyl-6-oxopyridazin-1(6H)-yl]acetamide]: the values for the EC50 (in experiment [1]; on FPR1; on FPR2 (setting [3])) were 1.4 ± 0.8 µM, 3.6 ± 1.1 µM and 4.5 ± 1.3 µM, respectively. The values for the Emax at FPR1 and on FPR2 were 65% and 30%, respectively.
As to `CCCCCc1c(C)nn(CC(=O)Nc2ccc(Br)cc2)c(=O)c1Nc1cccc(OC)c1` [Compound 13d, N-(4-Bromophenyl)-2-[5-(3-methoxyphenylamino)-3-methyl-6-oxo-4-pentyldazin-1(6H)-yl]acetamide], the “hPMN Efficacy” value in experiment [1] was found to be 55%. Further, at FPR1, the “FPR1-HL60 Efficacy” value was found to be 95%. Further, the EC50 on FPR1 (setting [4]) is 1.4 ± 0.34 µM; on FPR2 (setting [5]) it was 0.19 ± 0.018 µM. For the same molecule, on FPR2, the “FPR2-HL60 Efficacy” value amounted to 115%.
Regarding `COC(=O)c1c(C)nn(CC(=O)Nc2ccc(Br)cc2)c(=O)c1Nc1cccc(OC)c1` [Compound 19a, Methyl 1-[(4-bromophenylcarbamoyl)methyl]-5-(3-methoxyphenylamino)-1,6-dihydro-3-methyl-6-oxopyridazine-4-carboxylate], the EC50 was 22.1 ± 5.3 µM in experiment [1], 4.4 ± 0.6 µM at FPR1 and 2.3 ± 0.49 µM on FPR2 (setting [3]). The Emax at FPR1 is 25%; on FPR2 it was 60%.
Taken in the same sequence, the figures for `CCOC(=O)c1c(C)nn(CC(=O)Nc2ccc(Br)cc2)c(=O)c1Nc1cccc(OC)c1` [Compound 19b, Ethyl 1-[(4-bromophenylcarbamoyl)methyl]-5-(3-methoxyphenylamino)-1,6-dihydro-3-methyl-6-oxopyridazine-4-carboxylate] were 6.1 ± 1.7 µM, 2.5 ± 0.7 µM, 1.9 ± 0.03 µM, 90% and 110%.
As to `Cc1nn(CC(=O)Nc2ccc(Br)cc2)c(=O)c(N)c1-c1cc[nH]n1` [Compound 25, 2-[5-Amino-3-methyl-6-oxo-4-(1H-pyrazol-3-yl)-6H-pyridazin-1-yl]-N-(4-bromo--phenyl)acetamide], in experiment [1], the “hPMN Efficacy” value turned out to be 140%. The “FPR1-HL60 Efficacy” value on FPR1 stood at 135%. The EC50 on FPR1 (setting [4]) came out at 8.4 ± 1.5 µM; on FPR2 (setting [5]), 13.5 ± 1.8 µM. For the same molecule, on FPR2, the “FPR2-HL60 Efficacy” value was found to be 60%.
Consider `Cc1nn(CC(=O)Nc2ccc(Br)cc2)c(=O)c(N)c1-c1ccn(C)n1` [Compound 26, 2-[5-Amino-3-methyl-4-(1-methyl-1H-pyrazol-3-yl)-6-oxopyridazin-1(6H)-yl]-N-(4-bromophenyl)acetamide], for which the EC50 turned out to be 3.5 ± 0.32 µM in experiment [1], 2.9 ± 0.14 µM on FPR1, 1.9 ± 0.71 µM at FPR2 (setting [3]) and 5.6 ± 2.4 µM in experiment [2]. Moreover, the Emax was 75% on FPR1 and 40% on FPR2. Moreover, the “mPMN Efficacy” value in experiment [2] came out at 45%.
For the molecule `COc1cccc(Nc2cc(C)nn(CC(=O)Nc3ccc(Br)cc3)c2=O)c1` [Compound 29a, N-(4-Bromophenyl)-2-[5-(3-methoxyphenylamino)-3-methyl-6-oxopyridazin-1(6H)-yl]-acetamide], the results for the EC50 (in experiment [1]; at FPR1; at FPR2 (setting [3])) were 0.56 ± 0.12 µM, 0.24 ± 0.09 µM and 9.6 ± 2 µM, respectively. For the same molecule, the Emax was 120% at FPR1 and 65% on FPR2.
The like results for `COc1cccc(Nc2cc(C)cn(CC(=O)Nc3ccc(Br)cc3)c2=O)c1` [Compound 29b, N-(4-Bromophenyl)-2-[3-(3-methoxyphenylamino)-5-methyl-2-oxopyridin-1(2H)-yl]acetamide] were, in that order, 4.31 ± 0.4 µM, 2.5 ± 0.7 µM, 8.1 ± 1.7 µM, 110% and 75%.
